Calls of active or inactive are those of the source. The rule behind the calls is not given here.
What was measured:
[1] = tested on: TC-32; experiment: Cytotoxicity against human TC-32 cells assessed as reduction in cell viability incubated for 48 hrs by CellTiter-Blue reagent based […] assay; assay type: functional; settings: TC-32, 48 h
Method in brief: (§1)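 Cells seeded and grown to 60–80% confluency (usually 18–24 h), then treated 48 h with a range of concentrations prepared in each line's medium. CellTiter-Blue reagent added at the end of treatment and incubated 3–5 h at 37 °C, 5% CO₂. Fluorescence read at 560 nm excitation and 590 nm emission. IC50 from nonlinear regression, log(inhibitor) vs. normalized response.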

[2] = Cytotoxicity against human TC71 cells assessed as reduction in cell viability incubated for 48 hrs by CellTiter-Blue reagent based […] assay; assay type: functional; settings: TC-71, 48 h; method in brief: as §1
[3] = tested on: SAOS-2; experiment: Cytotoxicity against human SAOS-2 cells assessed as reduction in cell viability incubated for 48 hrs by CellTiter-Blue reagent based […] assay; assay type: functional; settings: SAOS-2, 48 h; method in brief: as §1
[4] = tested on: U2OS; experiment: Cytotoxicity against human U2OS cells assessed as reduction in cell viability incubated for 48 hrs by CellTiter-Blue reagent based […] assay; assay type: functional; method in brief: as §1
[5] = Cytotoxicity against human A4573 cells assessed as reduction in cell viability incubated for 48 hrs by CellTiter-Blue reagent based […] assay; assay type: functional; settings: A4573, 48 h; method in brief: as §1
[6] = tested on: U2OS; experiment: Induction of apoptosis in human U2OS cells assessed as caspase-3 cleavage at 0.1 to 0.4 uM incubated for 48 hrs by western blot analysis; assay type: functional, cell-based; settings: dose 0.1-0.4 µM
Method in brief: (§2)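 Cells treated 48 h with three concentrations per agent (0.1, 0.2 or 0.4 μM for one; 10, 20 or 40 μM for another). Total cell lysates immunoblotted for PARP and caspase 3 and their cleaved products. Actin used as loading control and for normalization. ECL signal imaged on PVDF, bands quantified by densitometry.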

[7] = tested on: TC-32; experiment: Induction of apoptosis in human TC-32 cells assessed as PARP cleavage at 0.1 to 0.4 uM incubated for 48 hrs by western blot analysis; assay type: functional, cell-based; settings: dose 0.1-0.4 µM; method in brief: as §2
[8] = tested on: TC-32; experiment: Induction of apoptosis in human TC-32 cells assessed as caspase-3 cleavage at 0.1 to 0.4 uM incubated for 48 hrs by western blot analysis; assay type: functional, cell-based; settings: dose 0.1-0.4 µM; method in brief: as §2
[9] = tested on: TC-32; experiment: Induction of apoptosis in human TC-32 cells assessed as increase in hypodiploid subG1 population at 0.1 to 0.4 uM incubated for 48 hrs by propidium iodide staining based flow cytometry; assay type: functional, cell-based; settings: dose 0.1-0.4 µM
Method in brief: (§3)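 Treatment same as the apoptosis blots (48 h; 0.1–0.4 μM or 10–40 μM). Adherent cells trypsinized and pooled with floating cells, then washed in PBS. Fixed in ice-cold 70% ethanol 1 h on ice, rehydrated, RNase A 100 μg/mL. Stained with propidium iodide at 50 μg/mL final for 1 h on ice. Sub-G1 fraction read by flow cytometry.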

[10] = tested on: U2OS; experiment: Induction of apoptosis in human U2OS cells assessed as increase in hypodiploid subG1 population at 0.1 to 0.4 uM incubated for 48 hrs by propidium iodide staining based flow cytometry; assay type: functional, cell-based; settings: dose 0.1-0.4 µM; method in brief: as §3
[11] = tested on: U2OS; experiment: Induction of apoptosis in human U2OS cells assessed as PARP cleavage at 0.1 to 0.4 uM incubated for 48 hrs by western blot analysis; assay type: functional, cell-based; settings: dose 0.1-0.4 µM; method in brief: as §2

Nc1ncnc2c1ncn2[C@@H]1O[C@H](CN2CCOCC2)[C@@H](O)[C@H]1F
IC50 [1]: ≥ 50 µM | IC50 [2]: ≥ 50 µM | IC50 [3]: ≥ 50 µM | IC50 [4]: ≥ 50 µM | IC50 [5]: ≥ 50 µM

Nc1nc(Cl)nc2c1ncn2[C@H]1C[C@H](O)[C@@H](CO)O1 [CLADRIBINE]
IC50 [1]: 2.92 µM | IC50 [2]: 1.1 µM | IC50 [3]: ≥ 50 µM | IC50 [4]: ≥ 50 µM | IC50 [5]: 1.49 µM

Nc1ncnc2c1ncn2[C@H]1C[C@H](O)[C@@H](C(=O)O)O1
IC50 [1]: ≥ 50 µM | IC50 [2]: ≥ 50 µM | IC50 [3]: ≥ 50 µM | IC50 [4]: ≥ 50 µM | IC50 [5]: ≥ 50 µM

Nc1nc(-c2ccsc2)nc2c1ncn2[C@H]1C[C@H](O)[C@@H](CO)O1
IC50 [1]: ≥ 50 µM | IC50 [2]: ≥ 50 µM | IC50 [3]: ≥ 50 µM | IC50 [4]: ≥ 50 µM | IC50 [5]: ≥ 50 µM

Nc1nc(-c2ccncc2)nc2c1ncn2[C@@H]1O[C@H](CO)[C@@H](O)[C@@H]1F
IC50 [1]: ≥ 50 µM | IC50 [2]: ≥ 50 µM | IC50 [3]: ≥ 50 µM | IC50 [4]: ≥ 50 µM | IC50 [5]: ≥ 50 µM

Nc1ncnc2c1ncn2[C@@H]1O[C@H](C(=O)O)[C@@H](O)[C@H]1F
IC50 [1]: ≥ 50 µM | IC50 [2]: ≥ 50 µM | IC50 [3]: ≥ 50 µM | IC50 [4]: ≥ 50 µM | IC50 [5]: ≥ 50 µM

CS(=O)(=O)C[C@H]1O[C@@H](n2cnc3c(N)nc(Cl)nc32)C[C@@H]1O
IC50 [1]: ≥ 50 µM | IC50 [2]: 36 µM | IC50 [3]: ≥ 50 µM | IC50 [4]: ≥ 50 µM | IC50 [5]: ≥ 50 µM

CSC[C@H]1O[C@@H](n2cnc3c(N)nc(SC)nc32)[C@@H](F)[C@@H]1O
IC50 [1]: ≥ 50 µM | IC50 [2]: ≥ 50 µM | IC50 [3]: ≥ 50 µM | IC50 [4]: ≥ 50 µM | IC50 [5]: ≥ 50 µM

Nc1nc(-c2ccsc2)nc2c1ncn2[C@@H]1O[C@H](CO)[C@@H](O)[C@@H]1F
IC50 [1]: ≥ 50 µM | IC50 [2]: ≥ 50 µM | IC50 [3]: ≥ 50 µM | IC50 [4]: ≥ 50 µM | IC50 [5]: ≥ 50 µM

Nc1nc(-c2ccoc2)nc2c1ncn2[C@H]1C[C@H](O)[C@@H](CO)O1
IC50 [1]: 55 µM | IC50 [2]: 67.8 µM | IC50 [3]: 172 µM | IC50 [4]: 199 µM | IC50 [5]: 77.5 µM

Nc1nc(-c2ccoc2)nc2c1ncn2[C@@H]1O[C@H](CO)[C@@H](O)[C@@H]1F
IC50 [1]: ≥ 50 µM | IC50 [2]: ≥ 50 µM | IC50 [3]: ≥ 50 µM | IC50 [4]: ≥ 50 µM | IC50 [5]: ≥ 50 µM

Nc1nc(-c2cccnc2)nc2c1ncn2[C@H]1C[C@H](O)[C@@H](CO)O1
IC50 [1]: 52.2 µM | IC50 [2]: 29.3 µM | IC50 [3]: 110 µM | IC50 [4]: 162 µM | IC50 [5]: 54.4 µM

Nc1ncnc2c1ncn2[C@@H]1O[C@H](CN2CCOCC2)[C@@H](O)[C@@H]1F
IC50 [1]: ≥ 50 µM | IC50 [2]: ≥ 50 µM | IC50 [3]: ≥ 50 µM | IC50 [4]: ≥ 50 µM | IC50 [5]: ≥ 50 µM

Nc1nc(N2CCOCC2)nc2c1ncn2[C@@H]1O[C@H](CN2CCOCC2)[C@@H](O)[C@@H]1F
IC50 [1]: ≥ 100 µM | IC50 [2]: ≥ 100 µM | IC50 [3]: ≥ 100 µM | IC50 [4]: ≥ 100 µM

Nc1ncnc2c1ncn2[C@H]1C[C@H](O)[C@@H](CN2CCOCC2)O1
IC50 [1]: ≥ 50 µM | IC50 [2]: ≥ 50 µM | IC50 [3]: ≥ 50 µM | IC50 [4]: ≥ 50 µM | IC50 [5]: ≥ 50 µM

Nc1nc(Cl)nc2c1ncn2[C@@H]1O[C@H](CN2CCOCC2)[C@@H](O)[C@@H]1F
IC50 [1]: ≥ 100 µM | IC50 [2]: ≥ 100 µM | IC50 [3]: ≥ 100 µM | IC50 [4]: ≥ 100 µM

Nc1ncnc2c1ncn2[C@@H]1C[C@@H](O)[C@H](CN2CCOCC2)O1
IC50 [1]: ≥ 50 µM | IC50 [2]: ≥ 50 µM | IC50 [3]: ≥ 50 µM | IC50 [4]: ≥ 50 µM | IC50 [5]: ≥ 50 µM

Nc1ncnc2c1ncn2[C@@H]1O[C@H](C(=O)O)[C@@H](O)[C@@H]1F
IC50 [1]: ≥ 50 µM | IC50 [2]: ≥ 50 µM | IC50 [3]: ≥ 50 µM | IC50 [4]: ≥ 50 µM | IC50 [5]: ≥ 50 µM

Nc1nc(-c2ccncc2)nc2c1ncn2[C@H]1C[C@H](O)[C@@H](CO)O1
IC50 [1]: ≥ 50 µM | IC50 [2]: ≥ 50 µM | IC50 [3]: ≥ 50 µM | IC50 [4]: ≥ 50 µM | IC50 [5]: ≥ 50 µM

Nc1ncnc2c1ncn2[C@@H]1C[C@@H](O)[C@H](C(=O)O)O1
IC50 [1]: ≥ 50 µM | IC50 [2]: ≥ 50 µM | IC50 [3]: ≥ 50 µM | IC50 [4]: ≥ 50 µM | IC50 [5]: ≥ 50 µM

Nc1nc(Cl)nc2c1ncn2[C@H]1C[C@H](O)[C@@H](CN2CCOCC2)O1
IC50 [1]: ≥ 100 µM | IC50 [2]: ≥ 100 µM | IC50 [3]: 97.3 µM | IC50 [4]: ≥ 100 µM

CS(=O)(=O)C[C@H]1O[C@@H](n2cnc3c(N)nc(Cl)nc32)[C@@H](F)[C@@H]1O
IC50 [1]: ≥ 50 µM | IC50 [2]: 31.4 µM | IC50 [3]: ≥ 50 µM | IC50 [4]: ≥ 50 µM | IC50 [5]: ≥ 50 µM

Nc1nc(Cl)nc2c1ncn2[C@H]1C[C@H](O)[C@@H](COc2cc(C(=O)O)cc(C(=O)O)c2)O1
IC50 [1]: ≥ 100 µM | IC50 [2]: ≥ 100 µM | IC50 [3]: ≥ 100 µM | IC50 [4]: ≥ 100 µM

C=C1O[C@@H](n2cnc3c(N)nc(N4CCOCC4)nc32)[C@@H](F)[C@@H]1O
IC50 [1]: 98 µM | IC50 [2]: ≥ 100 µM | IC50 [3]: 97.3 µM | IC50 [4]: 67 µM

Nc1nc(Cl)nc2c1ncn2[C@@H]1O[C@H](CO)[C@@H](O)[C@@H]1F [CLOFARABINE]
Activity [6]: inactive | Activity [7]: Active | IC50 [1]: 0.13 µM | Activity [8]: Active | Activity [9]: Active | Activity [10]: inactive | IC50 [2]: 0.09 µM | IC50 [3]: ≥ 50 µM | IC50 [4]: ≥ 50 µM | Activity [11]: inactive | IC50 [5]: 0.18 µM

Nc1nc(Cl)nc2c1ncn2[C@@H]1O[C@H](COc2cc(C(=O)O)cc(C(=O)O)c2)[C@@H](O)[C@@H]1F
IC50 [1]: ≥ 100 µM | IC50 [2]: 96.7 µM | IC50 [3]: 86.5 µM | IC50 [4]: ≥ 100 µM
